# Only some compounds are listed: those with a hit (about 1.8% of all), similar ones and a draw of the others.
# Hck Nef HTS: inhibitors of Nef-activated human Hck kinase, primary screen, biochemical, Z-Lyte FRET, 384-well, Hck-YEEI; inhibition, % at 20 µM; 220,000 tested, 0.68% active; Recombinant Hck-YEEI plus Nef, Z-Lyte FRET kinase assay; AID 463187, 2010; Tyrosine-protein kinase HCK (Homo sapiens), P08631;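 active = Hck-Nef kinase inhibition above about 50%, limit read from the data; inactive = inhibition below that limit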;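 note: 0% = DMSO with Hck plus Nef and 100% = Hck alone without Nef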
# Target sequence (P08631 whole entry, looked up): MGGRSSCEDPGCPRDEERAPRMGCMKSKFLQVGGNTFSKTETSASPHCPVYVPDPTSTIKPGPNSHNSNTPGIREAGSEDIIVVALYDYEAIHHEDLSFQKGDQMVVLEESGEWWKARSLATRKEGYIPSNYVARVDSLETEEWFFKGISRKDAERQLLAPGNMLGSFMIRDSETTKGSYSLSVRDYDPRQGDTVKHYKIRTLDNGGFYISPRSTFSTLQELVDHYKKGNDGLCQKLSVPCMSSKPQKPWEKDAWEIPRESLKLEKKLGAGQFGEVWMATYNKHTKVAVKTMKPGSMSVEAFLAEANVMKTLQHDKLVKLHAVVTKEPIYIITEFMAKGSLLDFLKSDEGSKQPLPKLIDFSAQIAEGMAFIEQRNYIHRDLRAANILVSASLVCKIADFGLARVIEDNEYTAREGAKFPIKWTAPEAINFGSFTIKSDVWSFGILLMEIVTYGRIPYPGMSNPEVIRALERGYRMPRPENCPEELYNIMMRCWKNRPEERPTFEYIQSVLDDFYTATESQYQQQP
# RanGTP-Impb inh: inhibitors of RanGTP-importin-beta interaction, primary screen, biochemical, FRET, CFP-Ran, YFP-importin-beta, homogeneous; Ran GTPase (GTP-bound) - importin-beta complex; cell-free CFP-Ran/YFP-importin-beta FRET ratio; inhibition, % (no concentration beside the values); 300,000 tested, 1.1% active;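 active = more than half of the replicate wells show a fall in the fluorescence ratio signal beyond about 16%, limit read from the data, passing the limit was not always enough; inconclusive = exactly half of the replicate wells pass the set limit; inactive = fewer than half of replicates pass the limit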;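 note: 0% = DMSO wells and 100% = Ran loaded with GDP instead of GTP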
# Runt-CBFb FRET: inhibitors of RUNX1 Runt–CBFb binding, primary screen, biochemical, FRET, Cerulean-Runt, Venus-CBFb, uHTS; Runt-related transcription factor 1 (Homo sapiens) + Core-binding factor subunit beta …; 220,000 tested, 0.46% active; inhibition, % at 20 µM; Cerulean-Runt/Venus-CBFb FRET ratio 530/480, 1 h;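 active = inhibition over about 50% at 20 µM in the single-dose screen, limit read from the data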;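 note: 0% = DMSO wells and 100% = excess unlabeled CBFb competitor control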
#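 Measured by: fluorescence energy transfer, 422 nm excitation, 530/480 nm emission; Assay system: Cerulean-Runt domain; Medium: Tris pH 7.5 buffer with BSA; Measure: loss of energy transfer signal; Controls: 5 µM unlabeled CBFb as full-inhibition high control; Incubation: protein complex preformed 1 h, compound exposure 1 h, room temperature, dark.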
# Runt-SMMHC FRET: inhibitors of RUNX1 Runt–CBFb-SMMHC binding, primary screen, biochemical, FRET, Cerulean-Runt, Venus-CBFb-SMMHC, uHTS; Runt-related transcription factor 1 (Homo sapiens) + Core-binding factor subunit beta …; 220,000 tested, 0.74% active; AID 1434, 2008; Cerulean-Runt/Venus-CBFb-SMMHC FRET ratio 530/480, 1 h; inhibition, % at 20 µM;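 active = mean inhibition across duplicate retests at 20 µM reaching about 50%, limit read from the data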;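 note: 0% = DMSO wells and 100% = wells with excess untagged CBFb-SMMHC; inhibitors lower the FRET ratio by blocking Runt binding to CBFb-SMMHC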
# The depositor's hits bear a star; ? = inconclusive; . = no result shown.
SMILES,Hck Nef HTS,RanGTP-Impb inh,Runt-CBFb FRET,Runt-SMMHC FRET
CCCn1c(C(=O)c2ccccc2)nc2ccccc21,28.6,-4.0,0.0,-2.1
CC(C)CCOC(=O)c1c(N)n(CC2CCCO2)c2nc3ccccc3nc12 (centres undefined),16.2,11.2,22.2,64.8*
CCOC(=O)c1c(NC(NC(=O)CF)C(Cl)(Cl)Cl)sc2c1CCCC2 (centres undefined),2.8,0.4,1.9,4.8
Cc1ccc(-n2c(O)c(/C=C/C=Nc3ccccc3)c(=O)[nH]c2=O)cc1,0.1,68.1*,19.1,66.0*
Cc1ccc(N2C(=O)NC(=O)/C(=C\c3ccc([N+](=O)[O-])o3)C2=O)cc1,50.2*,-3.0,9.2,-10.9
O=C1/C(=C\c2ccc([N+](=O)[O-])cc2)N2CCC1CC2,3.4,6.6,0.9,0.2
Cc1nn(Cc2c(Cl)cccc2Cl)c(Cl)c1C(=O)O,0.3,1.7,0.2,-0.6
N#CC1=C(N)Oc2cc(O)ccc2C1c1ccc2c(c1)OCO2 (centres undefined),-28.8,66.6*,20.6,90.5*
CCOc1cc2c(cc1OCC)-n1cccc1C(c1cc(OC)ccc1F)NC2 (centres undefined),.,-3.5,.,.
COc1cccc(N2C(=O)NC(=O)/C(=C/c3ccc4c(c3)Cc3ccccc3-4)C2=O)c1,115.5*,-2.9,.,-3.3
O=c1[nH]c(=O)n(-c2ccccc2)c(O)c1/C=C/C=Nc1ccccc1,2.6,58.0*,45.7,60.1*
CCOCCCn1c(N)c(C(=O)Nc2sc3c(c2C(=O)OC)CCCC3)c2nc3ccccc3nc21,3.1,2.8,40.6,136.7*
O=C1NC(=O)N(CCC2=CCCCC2)C(=O)/C1=C\c1cccs1,50.5*,-4.2,11.0,9.9
CCn1c(O)c(C=NCCN2CCOCC2)c(=O)[nH]c1=S,5.6,3.5,-2.2,-2.5
Cc1ccc(OCCOc2cccc(C=C3C(=O)NC(=O)NC3=O)c2)cc1,.,1.9,.,.
COc1cc(/C=C2/C(=O)NC(=O)N(c3ccccc3)C2=O)ccc1O,1.9,-4.8,10.0,30.3
CCCCn1c(NC(=O)c2ccco2)c(C(=O)OCC)c2nc3ccccc3nc21,13.5,71.1*,18.4,60.4*
CC(C)(C)c1cc([N+](=O)[O-])cc(C(C)(C)C)c1O,19.7,-1.5,-7.4,-10.6
Cc1ccc(/C=C2\C(=O)NC(=S)N(c3ccccc3F)C2=O)s1,2.7,.,5.6,12.5
Nc1c(C(=O)NCc2ccco2)c2nc3ccccc3nc2n1CCN1CCOCC1,34.3,46.4*,40.6,80.9*
COc1ccc2ccccc2c1CNCCc1ccccc1,.,3.7,.,.
CC(Cc1ccc(O)cc1)NCC(O)c1cc(O)cc(O)c1 (centres undefined),27.2,17.4*,13.3,6.8
O=C(NCCN1CCOCC1)c1ccc(Cl)nc1,8.4,-1.2,-0.5,2.4
Oc1ccccc1-[n+]1c(-c2ccccc2)cc(-c2ccccc2)c(O)c1-c1ccccc1,.,9.0,.,.
O=c1c2ccccc2nc(-c2ccccc2Cl)n1-c1cccc(O)c1,.,1.5,.,.
SMILES,Hck Nef HTS,RanGTP-Impb inh,Runt-CBFb FRET,Runt-SMMHC FRET
O=c1[nH]c(=O)n(C2CCCCC2)c(O)c1/C=C/C=Nc1ccccc1,26.9,61.2*,-2.7,81.1*
COCC(C)OC(=O)c1c(N)n(Cc2ccco2)c2nc3ccccc3nc12 (centres undefined),31.9,10.1,.,74.3
CCOC(=O)c1c(NC(=O)c2c(N)n(CCCOC)c3nc4ccccc4nc23)sc2c1CCCC2,0.3,6.4,68.8*,100.9*
Cc1ccc(N/N=C/c2c(O)n(-c3ccccc3)c(=O)[nH]c2=O)cc1,31.4,1.1,1.8,1.6
Cc1ccsc1C(=O)C1CCCN(Cc2cnc(N3CCCC3)s2)C1 (centres undefined),19.4,-0.8,-1.0,-0.7
CCN(CC)C(=O)c1ccc(NC(=O)CN2CCc3cc(OC)c(OC)cc3C2)cc1,.,2.4,.,.
O=c1[nH]c(=O)n(C2CCCCC2)c(O)c1C=Nc1ccc(N2CCOCC2)cc1,4.8,1.2,-56.6,80.6
CN(C)c1ccc(/C=C2/C(=N\O)C3CCN2CC3)cc1,-7.8,56.9*,1.2,28.7
CCOC(=O)c1c(N)n(Cc2ccco2)c2nc3ccccc3nc12,35.2,.,48.2,70.5*
CCOC(=O)c1nc2ccccc2c(=O)n1-c1ccc(C)cc1,0.0,6.6,2.1,-2.8
COc1ccc(-n2c(O)c(/C=C/C=Nc3ccccc3)c(=O)[nH]c2=O)cc1,0.1,20.1*,14.8,50.6*
CCCCn1c(NS(=O)(=O)c2ccc(C)cc2)c(C(=O)OCC)c2nc3ccccc3nc21,22.9,75.3*,9.6,58.5*
Cc1ccccc1N1CCN(C2CCCN(C(=O)Cc3c(C)noc3C)C2)CC1 (centres undefined),.,4.0,.,.
CCCCCn1c(N)c(C(=O)NCCN2CCOCC2)c2nc3ccccc3nc21,46.2,60.5*,1.4,93.8*
CC(C)CCn1c(N)c(C(=O)OCC2CCCO2)c2nc3ccccc3nc21 (centres undefined),32.4,?,38.2,82.1*
COc1ccc(Cn2c(N)c(C(=O)NCc3ccco3)c3nc4ccccc4nc32)cc1,35.0,61.1*,48.6,99.7*
CCCCn1c(N)c(C(=O)OCC2CCCO2)c2nc3ccccc3nc21 (centres undefined),25.7,?,41.3,105.7*
Oc1c(Cl)c(Cl)c(Cl)c(Cl)c1Cl,.,-0.3,.,.
CCc1c(-c2ccccc2)nc2ccccc2c1C(=O)N1CCC2(CC1)OCCO2,.,2.9,.,.
Oc1cc2c(cc1O)[C@H]1c3ccccc3CN[C@@H]1CC2,.,0.8,35.2,55.5*
CN1CCN(Cc2cc3c(cc2[N+](=O)[O-])OCO3)CC1,.,-2.1,.,.
C=CCn1c(O)c(/C=C/C=Nc2ccccc2)c(=O)[nH]c1=O,4.3,28.8*,39.4,77.4*
Nc1c(C(=O)NCc2ccco2)c2nc3ccccc3nc2n1Cc1ccccc1,24.5,55.4*,67.7*,76.0*
CCC1=Nc2cc(C(=O)N3CCC4(CC3)OCCO4)ccc2Sc2ccc(Br)cc21,.,2.6,.,.
COc1ccc(CCNC(=O)c2c(N)n(CCN3CCOCC3)c3nc4ccccc4nc23)cc1OC,47.4,55.0*,19.4,45.7
CCCCOCCCn1c(N)c(C(=O)OCCOC)c2nc3ccccc3nc21,30.1,?,44.4,103.4*
C[C@H](NC(=O)CCC(=O)N1C[C@H]2C[C@H](C1)c1cccc(=O)n1C2)c1ccccc1,.,3.6,.,.
Cc1cc(=O)oc2cc3c(cc12)CCCN3,.,84.4*,.,.
Cc1ccc(/C=C2\C(=O)NC(=S)N(c3ccc(F)cc3)C2=O)s1,98.5*,3.7,.,32.6
Cc1ccc(N2C(=O)NC(=O)/C(=C\c3ccc(N4CCOCC4)cc3)C2=O)cc1,4.6,-1.0,-4.6,-25.8
